Rin1-Abl PPI inh = human Rin1-Abl interaction inhibition; P00519+Q13671; TR-FRET Rin1/Abl binding, biochemical; inhibition, % at 7.35 µM; hit rate 0.4% among 360,000; AID 588664; in the data active = inhibition above about 5%, passing the limit was not always enough
TbMetRS inhib = Trypanosoma brucei MetRS inhibition. purified T. brucei MetRS, ATP depletion, Kinase-Glo luminescence. inhibition, % at 11.9 µM. hit rate 0.4% among 360,000. AID 624268;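 active = inhibition above a per-plate cutoff of the control wells' mean inhibition plus 3 SD, cut at about 5.5% in these data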;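 also: 0% = DMSO wells median and 100% = median of wells with control inhibitor compound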
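assay system = parasite MetRS enzyme | timing = 15 min preincubation, 2 h reaction, all 25 °C | evaluation = percent inhibition relative to median high and low control wells | medium = HEPES buffer containing pyrophosphatase, BSA, spermine, DTT | compound = single dose, 11.9 µM final nominal, 0.9% final DMSO | detection = Kinase-Glo luminescence, ATP depletion format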
Arr AP2 block = blocks beta-arrestin peptide binding to AP2 adaptin | FITC-arrestin peptide / GST-AP2 beads, flow cytometry; AP2 beta2 appendage carries R879A mutation | inhibition, % at 10 µM | hit rate 0.31% among 340,000;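 active = inhibition above a set limit, near 3 SD of compounds lacking own fluorescence, cut at about 54% in these data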;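 also: plate controls were DMSO wells for no effect and 5 µM unlabelled arrestin peptide for full effect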
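Test system: GST-tagged AP2 beta2-adaptin appendage (R879A) on 4 µm glutathione beads; also added: fluorescein-tagged arrestin peptide at 50 nM final; timing: 12 min plus 1 h, RT; signal: flow cytometry, FL1 (488/535 nm); read-out: percent drop in bead-associated FITC signal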
MT1-MMP act inh = inhibitors of human MT1-MMP activation; P50281; HT1080 RFP-PRO-GFP cells, GFP/RFP ratio fluorescence, overnight; percent of plate control window, DMSO zero; GFP/RFP ratio change, % at 20 µM; hit rate 0.061% among 360,000; AID 651647;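 active = GFP/RFP ratio change of at least 30% with cell ATP level not reduced by more than half and red fluorescence within 50% of control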
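Test system: HT1080 RFP-PRO-GFP cells; Benchmarks: DMSO and RFP-L50D-GFP cell wells; Timing: cells overnight before dosing, compound overnight, 37 °C, 5% CO2; Compound: one 20 µM compound dose with 1% DMSO; Read-out: GFP/RFP fluorescence ratio.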
SKN-1 block = inhibitors of C. elegans SKN-1; C. elegans VP596 Pgst-4::GFP/RFP ratio, acrylamide-induced, 24 h; inhibition, % at 21.8 µM; hit rate 0.49% among 360,000;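 active = interference check ratio from 0.5 to 1.5 plus GFP to RFP signal ratio inhibition reaching or exceeding a fixed threshold, cut at about 30% in these data, passing the limit was not always enough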
MT1-MMP conf = blocks activation of human MT1-MMP in validation testing; shares compounds with MT1-MMP act inh; HT1080 RFP-PRO-GFP cells, GFP and RFP fluorescence ratio, overnight; inhibition, % at 20 µM; hit rate 10% among 200;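 active = inhibition of at least 50% in the primary cell screen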
Active calls of the source: *; · = no result given. An excerpt weighted towards active compounds, which were near 1.6% of everything screened.

SMILES	Rin1-Abl PPI inh	TbMetRS inhib	Arr AP2 block	MT1-MMP act inh	SKN-1 block	MT1-MMP conf
Cc1cccc(C)c1-n1nnnc1C(C1CC1)N1CCC2(CC1)C(=O)NCN2c1ccccc1 (centres undefined)	0.9	-0.5	·	4.2	-2.0	·
COC(=O)C1=C(c2ccc(OC)c(OC)c2)C[C@@H]2CC[C@H]1N2C(=O)N1CCCC1	-0.9	-0.4	-2.6	33.9*	24.3	3.4
O=c1[nH]c(=S)n(C2CC2)c(O)c1/C=N/Nc1ccccc1	1.4	-0.3	-3.2	61.1*	-0.6	3.9
Cn1cccc1/C=C1/C(=O)NC(=S)N(Cc2ccc(F)cc2)C1=O	-1.9	0.4	11.2	38.8*	-1.4	34.6
CN(Cc1cccc(-c2ccncc2)c1)C(=O)Oc1ccc([N+](=O)[O-])cc1	·	-0.2	·	1.0	14.2	·
CCOC(=O)C1(CCc2ccccc2)CCN(Cc2ccc3c(c2)OCCO3)CC1	2.9	-0.8	4.3	5.2	8.8	·

Source: PubChem
